# Calls of active or inactive are those of the source. The rule behind the calls is not given here.
# Experiments:
# HEK293T [1] = assay: Binding affinity to MINA53 in HEK293T cells assessed as substrate trapping using RPL27A as substrate at 100 uM after 18 hrs by immunoprecipitation analysis; assay type: cell-based; details: Homo sapiens
# Summary of the method: (§1)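 HEK293T transiently expressing HA-MINA53, HA-NO66 or empty vector. Treated with 100 μM compound or 0.5% DMSO for 18 h. Cells lysed 1 h at 4 °C in JIES buffer; anti-HA agarose IP overnight, washed, eluted with HA peptide. Blots probed for RPL27A (MINA53) or RPL8 (NO66).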
# HeLa [2] = assay: Antiproliferative activity against human HeLa cells at 10 to 100 uM incubated for 72 to 120 hrs by MTT assay; assay type: functional, cell-based; details: dose 10-100 µM, time 72-120 hrs
# Summary of the method: (§2)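 HEK293T or HeLa grown in DMEM with 10% FBS, mycoplasma-tested and STR-authenticated. Compounds added 24 h after seeding at 10–100 μM for 72–120 h; 0.5% DMSO as control. Viability by MTT colorimetric assay, expressed as treated/control ×100.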
# HT-29 = assay: Antiproliferative activity against human HT-29 cells at 10 to 100 uM incubated for 72 to 120 hrs by MTT assay; assay type: functional, cell-based; details: dose 10-100 µM, time 72-120 hrs
# Summary of the method: (§3)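 HT-29, U-87MG or MKN-45 in RPMI with 10% FBS and L-glutamine. Seeded in sextuplicate at 1.5×10^3 cells/well; compounds at 10–100 μM added after 24 h and left 72, 96 or 120 h; 0.5% DMSO control. MTT absorbance read; viability as treated/control ×100. Mean ± SD of two independent experiments in triplicate.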
# U-87 MG [3] = assay: Synergistic cytotoxicity against human U-87MG cells assessed as combinantion index at ED90 after 24 hrs in presence of doxorubicin by MTT assay; assay type: functional, U-87MG ATCC
# Summary of the method: (§4)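 Doxorubicin combined with inhibitor at a fixed 1:20 concentration ratio, 24 h exposure, U-87MG viability read by MTT. Combination index calculated with the CI equation and plotted against fractional growth inhibition. CI <0.9 is scored as synergism, 0.9–1.1 as additivity, >1.1 as antagonism. Mean of two independent experiments in triplicate.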
# HEK-293T = assay: Antiproliferative activity against human HEK293T cells at 10 to 100 uM incubated for 72 to 120 hrs by MTT assay; assay type: functional, cell-based; details: dose 10-100 µM, time 72-120 hrs; summary of the method: as §2
# U-87 MG [4] = assay: Binding affinity to MINA53 in U-87MG cells assessed as substrate trapping using RPL27A as substrate at 100 uM after 18 hrs by immunoprecipitation analysis; assay type: cell-based; details: Homo sapiens
# U-87 MG [5] = assay: Inhibition of KDM4 in human U-87MG cells assessed as increase in H3K9me3 level after 48 hrs by immunofluorescence analysis; assay type: cell-based
# Summary of the method: (§5)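 U-87MG on coverslips, treated 24 h after plating with 50 μM compound for 48 h. Reference inhibitors: CPI-455 25 μM (KDM5), IOX-1 100 μM (KDM4), GSK-J4 10 μM (KDM6). PFA-fixed cells immunostained for H3K4me3, H3K9me3 or H3K27me3 with DAPI counterstain. Per-cell nuclear intensity quantified, ≥50 cells per condition; Mann–Whitney test vs DMSO.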
# U-87 MG [6] = assay: Synergistic cytotoxicity against human U-87MG cells assessed as reduction in cell viability at 20 uM after 24 hrs in presence of doxorubicin by MTT assay; assay type: functional, U-87MG ATCC
# Summary of the method: (§6)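 U-87MG in RPMI with 10% FBS. Treated 24 h with doxorubicin alone, test compound alone, or both at a fixed doxorubicin:compound ratio of 1:20. Viability read by MTT absorbance and expressed as treated/control ×100. Mean ± SD of two independent experiments, each in triplicate.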
# U-87 MG [7] = assay: Cytotoxicity against human U-87MG cells assessed as doxorubicin sensitization after 24 hrs in presence of doxorubicin by MTT assay; assay type: functional, cell-based; details: U-87MG ATCC; summary of the method: as §6
# U-87 MG [8] = assay: Cytotoxicity against human U-87MG cells assessed as reduction in cell viability after 24 hrs in presence of doxorubicin by MTT assay; assay type: functional, cell-based; details: U-87MG ATCC; summary of the method: as §6
# HeLa [9] = assay: Binding affinity to MINA53 in HeLa cells assessed as substrate trapping using RPL27A as substrate at 100 uM after 18 hrs by immunoprecipitation analysis; assay type: cell-based; details: Homo sapiens
# U-87 MG [10] = assay: Inhibition of KDM6 in human U-87MG cells assessed as increase in H3K27me3 level after 48 hrs by immunofluorescence analysis; assay type: cell-based; summary of the method: as §5
# MV4-11 = assay: Antiproliferative activity against human MV4-11 cells at 100 uM incubated for 48 hrs by WST-1 assay; assay type: functional, cell-based
# Summary of the method: (§7)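 Leukemia/lymphoma lines plated in triplicate at 5×10^3 cells/well. Exposed to increasing compound concentrations (maximum 100 μM) for 48 h at 37 °C, 5% CO2. WST-1 reagent then added for 1 h. IC50 obtained by nonlinear regression of dose–response curves.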
# U-87 MG [11] = assay: Antiproliferative activity against human U-87 MG cells incubated for 72 to 120 hrs by MTT assay; assay type: functional, cell-based; details: U-87MG ATCC, time 72-120 hrs; summary of the method: as §3
# HEK293T [12] = assay: Binding affinity to NO66 in HEK293T cells assessed as substrate trapping using RPL8 as substrate at 100 uM after 18 hrs by immunoprecipitation analysis; assay type: cell-based; details: Homo sapiens; summary of the method: as §1
# OCI-AML2 = assay: Antiproliferative activity against human OCI-AML2 cells at 100 uM incubated for 48 hrs by WST-1 assay; assay type: functional, cell-based; summary of the method: as §7
# U-87 MG [13] = assay: Inhibition of KDM5 in human U-87MG cells assessed as increase in H3K4me3 level after 48 hrs by immunofluorescence analysis; assay type: cell-based; summary of the method: as §5
# U-87 MG [14] = assay: Synergistic cytotoxicity against human U-87MG cells assessed as combinantion index at ED50 after 24 hrs in presence of doxorubicin by MTT assay; assay type: functional, U-87MG ATCC; summary of the method: as §4
# U-87 MG [15] = assay: Synergistic cytotoxicity against human U-87MG cells assessed as combinantion index at ED75 after 24 hrs in presence of doxorubicin by MTT assay; assay type: functional, U-87MG ATCC; summary of the method: as §4
# U-87 MG [16] = assay: Induction of DNA damage in human U-87MG cells assessed as increase in gamma H2AX phosphorylation at ser139 at 20 uM by Western blot analysis; assay type: functional, cell-based; details: U-87MG ATCC
# U-937 = assay: Antiproliferative activity against human U-937 cells at 100 uM incubated for 48 hrs by WST-1 assay; assay type: functional, cell-based; summary of the method: as §7
# Kasumi 1 = assay: Antiproliferative activity against human Kasumi 1 cells at 100 uM incubated for 48 hrs by WST-1 assay; assay type: functional, cell-based; summary of the method: as §7
# U-87 MG [17] = assay: Induction of apoptosis in human U87-MG cells assessed as increase in sub-G1 cells at 10 uM after 24 hrs by propidium iodide staining based flow cytometry analysis; assay type: functional, cell-based; details: U-87MG ATCC
# Summary of the method: (§8)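 U-87MG treated 24 h with 10 μM compound, alone or with 0.5 μM doxorubicin. Cell-cycle phases and Sub-G1 fraction scored; three independent experiments.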
# U-87 MG [18] = assay: Induction of cell cycle arrest in human U-87MG cells assessed as accumulation of cells at G2/M phase at 10 uM after 24 hrs by propidium iodide staining based flow cytometry analysis; assay type: functional; details: U-87MG ATCC; summary of the method: as §8
# OCI-AML-3 = assay: Antiproliferative activity against human OCI-AML-3 cells at 100 uM incubated for 48 hrs by WST-1 assay; assay type: functional, cell-based; summary of the method: as §7
# KARPAS-299 = assay: Antiproliferative activity against human KARPAS-299 cells at 100 uM incubated for 48 hrs by WST-1 assay; assay type: functional, cell-based; summary of the method: as §7
# U-87 MG [19] = assay: Induction of apoptosis in human U87-MG cells assessed as increase in apoptotic cells at 10 uM after 24 hrs in presence of 0.5 uM doxorubicin by propidium iodide staining based flow cytometry analysis; assay type: functional, U-87MG ATCC; summary of the method: as §8
# [20] = Antiproliferative activity against human IMS-M2 cells at 100 uM incubated for 48 hrs by WST-1 assay; assay type: functional, cell-based; summary of the method: as §7
# MKN-45 = assay: Antiproliferative activity against human MKN-45 cells at 10 to 100 uM incubated for 72 to 120 hrs by MTT assay; assay type: functional, cell-based; details: dose 10-100 µM, time 72-120 hrs; summary of the method: as §3
# Homo sapiens [21] = species on record: Homo sapiens; assay: Inhibition of recombinant human NO66 expressed in Escherichia coli BL21 (DE3) using RPL8 N205PVEHPFGGGNHQHIGKPST224 as substrate at 100 uM preincubated for 15 mins followed by substrate addition and measured after 30 to 60 mins by RapidFire Mass spectrometry assay; details: time 45-75 min
# Summary of the method: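 NO66 (E. coli BL21(DE3)-R3-pRARE2, TEV-cleaved) at 375 nM in 50 mM MES pH 7.0, 150 mM NaCl. Preincubated 15 min with compound. […] Formic-acid quench, RapidFire SPE-MS % hydroxylation.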
# Homo sapiens [22] = species on record: Homo sapiens; assay: Inhibition of recombinant human MINA53 expressed in Escherichia coli BL21 (DE3) using RPL27A G31RGNAGGLHHHRINFDKYHP49 as substrate at 100 uM preincubated for 15 mins followed by substrate addition and measured after 30 to 60 mins by RapidFire Mass spectrometry assay; details: time 45-75 min
# U-87 MG [23] = assay: Antagonist cytotoxicity against human U-87MG cells assessed as reduction in cell viability at 20 uM after 24 hrs in presence of doxorubicin by MTT assay; assay type: functional, cell-based; details: U-87MG ATCC; summary of the method: as §6
# HL-60 = assay: Antiproliferative activity against human HL-60 cells at 100 uM incubated for 48 hrs by WST-1 assay; assay type: functional, cell-based; summary of the method: as §7
# NB-4 = assay: Antiproliferative activity against human NB-4 cells at 100 uM incubated for 48 hrs by WST-1 assay; assay type: functional, cell-based; summary of the method: as §7
IC50 (MV4-11),IC50 (OCI-AML2),IC50 (U-937),IC50 (OCI-AML-3),IC50 (KARPAS-299),SMILES,Activity (HEK293T [1]),Activity (HeLa [2]),Activity (HT-29),CI (U-87 MG [3]),Activity (HEK-293T),Activity (U-87 MG [4]),inhibition (U-87 MG [5]),Activity (U-87 MG [6]) [%],Activity (U-87 MG [11]),CI (U-87 MG [14]),CI (U-87 MG [15]),IC50 (Kasumi 1),Activity (U-87 MG [18]),IC50 [20],Activity (MKN-45),other results
Not Active,Not Active,Not Active,Not Active,Not Active,O=C(O)c1cnc(SCCCc2ccccc2)[nH]c1=O,Active,Active,inactive,0.18,Active,Active,inactive,75,Active,0.21,0.13,Not Active,Active,Not Active,Active,Activity (U-87 MG [7]): Dose-Dependent Effect; Activity (U-87 MG [8]): Dose-Dependent Effect; Activity (HeLa [9]): Active; inhibition (U-87 MG [10]): inactive; Activity (HEK293T [12]): inactive; inhibition (U-87 MG [13]): inactive; Activity (U-87 MG [16]; TDE = time-dependent effect): Tde; Activity (U-87 MG [17]): Active; Activity (U-87 MG [19]): 60%
,,,,,O=C(O)CCNc1cc(N2CCc3ccccc3CC2)nc(-c2ccccn2)n1,,,,,,,,,,,,,,,,inhibition (Homo sapiens [21]): inactive; inhibition (Homo sapiens [22]): inactive
Not Active,Not Active,Not Active,Not Active,Not Active,O=C(O)c1cnc(SCCc2ccccc2)[nH]c1=O,Active,Active,inactive,22.1,Active,Active,inactive,75,Active,0.32,0.63,Not Active,Active,Not Active,Active,Activity (U-87 MG [7]): Dose-Dependent Effect; Activity (U-87 MG [8]): Dose-Dependent Effect; Activity (HeLa [9]): Active; inhibition (U-87 MG [10]): inactive; Activity (HEK293T [12]): inactive; inhibition (U-87 MG [13]): inactive; Activity (U-87 MG [16]; TDE = time-dependent effect): Tde; Activity (U-87 MG [17]): Active; Activity (U-87 MG [19]): 60%
Not Active,Not Active,Not Active,Not Active,Not Active,O=C(O)c1c[nH]c(=S)[nH]c1=O,,,inactive,1,,,,,inactive,1,1,Not Active,inactive,Not Active,inactive,Activity (U-87 MG [23]): Active; Activity (U-87 MG [16]): inactive; IC50 (HL-60): Not Active; IC50 (NB-4): Not Active
,,,,,COC(=O)c1cnc(SCCCc2ccccc2)[nH]c1=O,,,Active,,,,,,Active,,,,,,Active,

# From ChEMBL document CHEMBL5030566, “First-in-Class Inhibitors of the Ribosomal Oxygenase MINA53” (J Med Chem, 2021)
